# Source: PubChem BioAssay
# An excerpt weighted towards active compounds, which were near 1.2% of everything screened.
# MsrA inhibitor – bovine MsrA enzyme inhibitors, primary screen, biochemical, absorbance, HTS. Methionine sulfoxide reductase A (Bos taurus). purified bovine MsrA, absorbance read-out. inhibition, % at 15.5 µM. 360,000 compounds, 0.75% hits;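 also: 0% = vehicle wells with enzyme and 100% = reference inhibitor wells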
# A1 inh – caspase 3/7 activation in MEF A1-2A-BIM cells, primary screen, A1 inhibitor project, cell-based, luminescence, HTS. caspase activation, % (test concentration not listed). 330,000 compounds, 0.066% hits. Caspase-Glo 3/7 luminescence, 3 h; percent of clofoctol response, vehicle zero;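 active = over half of replicate activation scores above 10%, or exactly half above 10 with the replicate mean above 10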
# proCasp3 act – activators of human procaspase-3 D3A mutant, primary screen, biochemical, absorbance, PC-3 D3A mutant, single concentration; 330,000 compounds, 0.11% hits; activation, % at 8.5 µM; recombinant procaspase-3 D3A, Ac-DEVD-pNA absorbance 405 nm;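 active = activation above the mean of all tested compounds plus 3 SD, cut at about 21% in these data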;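 also: 0% = DMSO alone and 100% = DMSO wells spiked with extra 5 µM PC-3 D3A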
# Target sequence (P42574 whole entry D9A/D28A/D175A): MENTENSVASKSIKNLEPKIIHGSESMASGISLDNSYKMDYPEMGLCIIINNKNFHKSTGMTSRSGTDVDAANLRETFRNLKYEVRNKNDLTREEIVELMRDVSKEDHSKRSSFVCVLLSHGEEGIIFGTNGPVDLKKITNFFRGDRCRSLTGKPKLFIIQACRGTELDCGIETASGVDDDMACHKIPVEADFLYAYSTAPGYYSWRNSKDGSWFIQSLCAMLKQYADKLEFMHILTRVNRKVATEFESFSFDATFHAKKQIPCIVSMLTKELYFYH
#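 Test system: Procaspase-3 D3A mutant, all three cleavage aspartates alanine | Dosing: Single dose, 8.5 µM nominal compound, 0.8% DMSO | Schedule: 1 h preincubation, 2 h reaction | Technique: 405 nm absorbance of p-nitroaniline, reads at 0 and 120 min | Repeats: One well per compound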
# bovine MsrA act – bovine MsrA enzyme activators, primary screen, biochemical, absorbance, HTS. Methionine sulfoxide reductase A (Bos taurus). purified bovine MsrA, absorbance read-out. activation, % at 10.6 µM. 360,000 compounds, 0.3% hits; in the data active = activation above about 7.5%;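 also: 0% = vehicle and 100% = reference activator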
# proCasp7 act – procaspase-7 activators, primary screen, counter-screen for procaspase-3 activator project, biochemical, absorbance, HTS, human; Caspase-7 (Homo sapiens), P55210; recombinant procaspase-7, Ac-DEVD-pNA absorbance 405 nm; D23A/D198A/D206A triple mutant, cannot self-cleave; scale: DMSO 0, 5 µM enzyme 100; 330,000 compounds, 0.093% hits; activation, % at 8.5 µM;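 active = percent activation above the screen-wide mean plus 3 SD, cut at about 25% in these data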
# Target sequence (P55210 whole entry D23A/D198A/D206A): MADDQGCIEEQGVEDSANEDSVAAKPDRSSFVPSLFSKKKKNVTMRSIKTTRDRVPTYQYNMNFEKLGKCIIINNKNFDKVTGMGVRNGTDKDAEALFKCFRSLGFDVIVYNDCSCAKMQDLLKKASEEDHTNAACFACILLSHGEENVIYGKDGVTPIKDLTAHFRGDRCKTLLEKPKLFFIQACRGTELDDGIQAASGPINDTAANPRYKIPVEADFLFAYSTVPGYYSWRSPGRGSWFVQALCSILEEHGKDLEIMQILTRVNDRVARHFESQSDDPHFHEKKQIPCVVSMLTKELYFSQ
#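 System: Procaspase-7 triple mutant (PC-7 D3A); measure: % activation from two-timepoint absorbance difference, scaled to controls; times: 1 h compound preincubation, 2 h substrate cleavage, 25 °C; also added: Ac-DEVD-pNA substrate, 400 µM as added; measured by: Epi-absorbance of released pNA at 405 nm, two timepoints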
# MsrA inh confirm – bovine MsrA inhibitors, retest, confirmation, biochemical, absorbance, HTS; shares compounds with MsrA inhibitor; purified bovine MsrA, absorbance read-out; inhibition, % at 15.5 µM; 2,300 compounds, 41% hits; AID 651822, 2012;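 also: coupled to thioredoxin reductase with NADPH and selenocystamine and DMSO as substrate; 0% = vehicle only and 100% = full effect of reference inhibitor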
# Numbers without * were called inactive; u = inconclusive; x = no result shown. Rule as the data show it, unless noted: active = inhibition above about 4.5%; inactive = the rest.
SMILES,MsrA inhibitor,A1 inh,proCasp3 act,bovine MsrA act,proCasp7 act,MsrA inh confirm
C=CCN1C(=O)C(CC(=O)O)S/C1=N/N=C/c1ccc(N(CC)CC)cc1 (configuration not stated),5.0*,0,0,-3,-5,3
COc1cc(/C=N/NC(=O)CSc2n[nH]c(=O)[nH]c2=O)cc(OC)c1O,4.8*,0,3,-3,7,2
O=C(CCCN1C(=O)c2cccc3cccc(c23)C1=O)N1CCN(c2ccccc2O)CC1,5.1*,0,-1,2,-2,2
O=C1C=CC(=O)N1c1ccc(O)cc1,1,0,-28,-10,-39,x
Cc1ccc(-c2nnc(Nc3ccc(C(=O)N(C)C)cc3)c3ccccc23)cc1S(=O)(=O)NCC1CCCO1 (configuration not stated),4.7*,0,-1,-3,-13,3
O=C(N/N=C/c1cn(-c2cccs2)nc1-c1ccccc1)c1ccccc1Br,6.5*,-1,3,-3,0,2
COc1ccc(CCNC(=O)C2CCN(S(=O)(=O)c3ccc(-n4cnnn4)cc3)CC2)cc1OC,56*,1,0,-2,9,-1
Cc1cc(C(=O)N/N=C/C=C/c2ccc([N+](=O)[O-])cc2)n[nH]1,7.6*,0,-2,-12,-5,7.9*
Cc1cc(Br)cn2c(Cc3ccccc3C(F)(F)F)c(-c3ccco3)nc12,1,x,x,x,x,x
Nc1[nH]c(N=NC(=O)c2ccc(F)cc2)c2ccccc12,4,-1,-5,-12,-4,x
CCOc1cc(/C=N/NC(=O)C(=O)NCc2cccnc2)ccc1O,5.7*,u,-1,-8,-4,4
Oc1ccccc1C1=Nc2ccccc2N=C(c2ccco2)C1,4.7*,0,-2,-4,-14,2
CC(=O)Oc1ccc(/C=N/NC2=NS(=O)(=O)c3ccccc32)cc1,3,0,7,-2,3,x
COC(=O)[C@]12C[C@H](CC(=O)NCCc3ccccc3OC)C(=O)N(Cc3ccc4c(c3)OCO4)C1=C[C@H](C(C)(C)C)O[C@@H]2C,1,x,x,x,x,x
Cc1cc(C(=O)N/N=C/C=C/c2ccc(Br)cc2)n[nH]1,6.0*,1,8,-3,-1,3
CCn1c(SCC(=O)NC2=NCCS2)nnc1C(C)NC(=O)c1ccccc1Br (configuration not stated),1,0,-2,-3,9,x
O=C(N[C@H](Cc1ccccc1)C(=O)NCCN1CCOCC1)[C@H]1O[C@@H](n2ccc(=O)[nH]c2=O)[C@H](O)[C@@H]1O,0,x,x,x,x,x
Cc1[nH]c(C(=O)N/N=C/c2ccc(C(=O)O)cc2)c(C)c1C(=O)N/N=C/c1ccc(C(=O)O)cc1,9.9*,0,5,-16,-7,9.4*
COc1ccc(C)cc1N(C(=O)c1ccccc1)c1nc2ccccc2s1,-1,-1,7,1,-7,x
CCCS(=O)(=O)NC(=O)C1(C)CCN(C(=O)c2ccco2)C1 (configuration not stated),-1,x,x,-3,x,x
COc1ccc(/C=C(\C#N)C(=O)N2COCC2(C)C)cc1,5.1*,3,-3,-2,-2,3
O=C(Nc1nnc(-c2ccncc2)o1)c1ccc(Br)s1,5.8*,0,-2,-2,-7,3
CN(C)c1ccc(/C=N/N=C2/SC(CC(=O)O)C(=O)N2c2ccc(O)cc2)cc1 (configuration not stated),5.4*,0,-5,-6,1,5.0*
COc1ccc(-c2cc(NC(=O)Cc3c(C)[nH]c4ccccc34)ccc2Nc2cccnc2)cc1F,0,x,x,x,x,x
O=C(CN1C(=O)S/C(=C/C=C/c2ccccc2)C1=O)Nc1ccc(C(=O)O)cc1,5.3*,-3,-10,-4,-2,5.8*
SMILES,MsrA inhibitor,A1 inh,proCasp3 act,bovine MsrA act,proCasp7 act,MsrA inh confirm
COC(=O)C1=C(C)N(CC(C)C)C(=S)NC1c1cccc(F)c1 (configuration not stated),1,x,x,x,x,x
Cc1ccc(S(=O)(=O)N2CCN(C(=O)N3CCCCC3)CC2)c(C)c1,-1,x,x,-2,x,x
Cc1cc(C)cc(Nc2ccc([N+](=O)[O-])nc2[N+](=O)[O-])c1,19*,-1,-1,-1,2,17*
O=C(Nc1ccccc1C(=O)NCCc1ccccc1)c1cnccn1,0,-1,5,-1,5,x
Cc1ccc(S(=O)(=O)N2CC(CBr)=CCC2c2ccccc2)cc1 (configuration not stated),-1,x,x,x,x,x
CCOC(=O)N(C)c1c(CC)nc2c(OCCC3CCCCC3)cccn12,1,x,x,0,x,x
CC(C)C(=O)Nc1cccc(-c2nc3ncccc3o2)c1,2,0,-5,-3,5,x
COc1cccc(-c2ncn(CCc3ccccc3OC)c2CC(C)C)c1,0,x,x,x,x,x
O=C1OCCN1C(=O)[C@H]1[C@H](c2ccc(F)cc2)C(c2ccccc2)=NN1c1ccccc1,0,x,-3,-2,-5,x
CCCCCCCCN1C(=O)[C@@H](CC(=O)NCc2cccc3ccccc23)C[C@@]2(C(=O)OC)C1=C[C@H](C(C)(C)C)O[C@@H]2C,0,x,x,x,x,x
CC(C)C(=O)Nc1cc(C(F)(F)F)ccc1N1CCOCC1,2,1,1,0,5,x
CCn1c(/C=C/c2ccc(O)cc2)nc2ccccc2c1=O,5.3*,0,3,-7,-2,4.8*
Nc1ccn([C@@H]2O[C@H](C(=O)N[C@H](Cc3ccccc3)C(=O)N3CCN(CCO)CC3)[C@@H](O)[C@H]2O)c(=O)n1,1,x,x,x,x,x
Cc1ccc(/C=N/NC(=O)c2nnn(-c3nonc3N)c2C(C)C)o1,4.8*,1,12,-3,-7,4.8*
CCOc1cc(/C=N/N=C/c2ccc(O)c(OCC)c2)ccc1O,6.4*,2,7,-1,3,4
Cc1[nH]c(=O)[nH]c(=O)c1N(C)C,0,-1,0,-2,8,x
CN(C)c1ccc(C=Nc2ccccc2)cc1,3,-1,-5,-3,0,x
CN1c2ccccc2C(O)=C(C(=S)Nc2ccc(Cl)cc2)S1(=O)=O,5.4*,0,-9,-11,-15,6.0*
